# Assay results collected from several papers.
# Lines come from different studies, so protocols differ.
# Target: Serine/threonine-protein kinase pim-2 (PIM2, Homo sapiens, UniProt Q9P1W9)
SMILES,effect on,technique,concentration,remaining binding [%]
N[C@@H]1CCN(c2nccc(-c3cnn4ncccc34)n2)C1,binding,,1 µM,100
COCCOc1nc(-c2ccc(Cl)nc2)nc2c1CN(C(=O)c1ncn3ccccc13)CC2,cell-free assay,competition with immobilised ligand,0.1 µM,98
N#Cc1ccccc1CSc1nnc2c(n1)[nH]c1ccccc12,binding,competition with immobilised ligand,10 µM,75
C[C@H](c1cccc(C#N)c1)n1cc(Cl)cc(C(N)=O)c1=N,cell-free assay,competition with immobilised ligand,1 µM,100
O=C(Nc1c[nH]nc1C(=O)NC1CCNCC1)c1cc(F)cc(F)c1,binding,competition with immobilised ligand,1 µM,96
O=C(NCCCN1CCOCC1)c1ccc(Nc2nccc(-c3cc4ccccc4s3)n2)cc1,binding,competition with immobilised ligand,1 µM,100
COc1cnc(Nc2cccc(S(N)(=O)=O)c2)nc1N1CCN(c2ccccc2)C(=O)C1,binding,competition with immobilised ligand,1 µM,100
CN(C)c1ncc(F)c(-c2cnn3ncccc23)n1,binding,,1 µM,95
O=C(c1ccc(Nc2nccc(-c3cc4ccccc4s3)n2)cc1)N1CCC(N2CCCC2)CC1,binding,competition with immobilised ligand,1 µM,100
O=C(N[C@H]1CCCCC/C=C\C2C[C@@]2(C(=O)O)NC(=O)[C@@H]2C[C@@H](Oc3ccncc3)CN2C1=O)OC1CCCC1 (stereo partly drawn),binding,competition with immobilised ligand,1 µM,100
COc1ncc2cc3ccccc3nc2c1C#N,cell-free assay,competition with immobilised ligand,5 µM,88
COc1ccnn2ncc(-c3ccnc(N(C)C)n3)c12,binding,,1 µM,100
c1cncc(-c2cccc(Nc3nccc(NC4CCCCC4)n3)c2)c1,binding,competition with immobilised ligand,10 µM,45
O=C(Nc1cccnn1)N1CCC(=Cc2cccc(Oc3ccc(C(F)(F)F)cn3)c2)CC1,cell-free assay,competition with immobilised ligand,1 µM,97
C[C@@H]1CCN(c2nccc(-c3cnn4ncccc34)n2)C1,binding,,1 µM,78
CN([C@@H]1CCc2c(CC(=O)O)c3ccccc3n2C1)S(=O)(=O)c1ccc(F)cc1,cell-free assay,competition with immobilised ligand,1 µM,100
CN(c1nccc(-c2cnn3ncccc23)n1)C1CC1,binding,,1 µM,100
O=C(c1ccc(Nc2ncc(Cl)c(-c3cc4ccccc4s3)n2)cc1)N1CCC(N2CCCC2)CC1,binding,competition with immobilised ligand,1 µM,100
CNC(=O)[C@@H]1CC[C@@H](n2c(-c3ccc4cnccc4c3)nc3ccc(C(=O)NCc4cccc(C(N)=O)c4)cc32)C1,binding,competition with immobilised ligand,1 µM,93
C[C@@H]1CN(c2ccc3ncc(-c4ccc5[nH]nc(C6CC6)c5c4)n3n2)C[C@H](C)O1,binding,competition with immobilised ligand,50 nM,92
CSc1cccnc1N1CCN(Cc2nc3ccccc3[nH]2)CC1,cell-free assay,competition with immobilised ligand,1 µM,96
C[C@@H](c1ccc(-n2cnc3c(N)ncnc32)cc1)N1CCc2nn(C)c(Cc3ccccc3)c2C1=O,binding,competition with immobilised ligand,0.1 µM,100
Cc1c(NC(=O)c2cc(C(N)=O)nc3cc(F)ccc23)c(C(F)(F)F)nn1Cc1ccc(C(C)(C)C)cc1,cell-free assay,competition with immobilised ligand,1 µM,100
CN(CCCC(F)(F)F)c1nccc(-c2cnn3ncccc23)n1,binding,,1 µM,100
